Assay results: ChEMBL document CHEMBL3097989, “Antimicrobial activity of de novo designed cationic peptides against multi-resistant clinical isolates” (Eur J Med Chem, 2014)
Where a SMILES comes first, the peptide text is derived from it.

Assays:
Format in all cases: functional
Enterococcus faecalis [1] = assay: Antibacterial activity against Enterococcus faecalis M6534 clinical isolate expressing vanB gene by microdilution test
How it was run: (§1)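 MIC by standard broth microdilution following CLSI recommendations, in Mueller Hinton broth supplemented with Ca²⁺ (20-25mg/L) and Mg²⁺ (10-12.5mg/L); peptides tested against a panel of multi-resistant clinical isolates plus ATCC reference strains.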

Escherichia coli [2] = assay: Antibacterial activity against Escherichia coli M7859 clinical isolate expressing blaCIT gene by microdilution test; how it was run: as §1
Pseudomonas aeruginosa [3] = assay: Antibacterial activity against Pseudomonas aeruginosa PCOS12 by microdilution test
How it was run: (§2)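 MIC by standard broth microdilution following CLSI recommendations, in Mueller Hinton broth supplemented with Ca²⁺ (20-25 mg/L) and Mg²⁺ (10-12.5 mg/L); ATCC reference strains included in the panel.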

Acinetobacter sp. [4] = assay: Antibacterial activity against Acinetobacter sp. M9665 clinical isolate expressing blaOXA-51 gene by microdilution test; how it was run: as §1
Staphylococcus aureus [5] = assay: Antibacterial activity against Staphylococcus aureus M6276 clinical isolate expressing ermA and lnuA gene by microdilution test; how it was run: as §2
Klebsiella pneumoniae [6] = assay: Antibacterial activity against Klebsiella pneumoniae PFAV3 by microdilution test; how it was run: as §1
Pseudomonas aeruginosa [7] = assay: Antibacterial activity against Pseudomonas aeruginosa M7712 clinical isolate expressing blaSPM gene by microdilution test; how it was run: as §2
Pseudomonas aeruginosa [8] = assay: Antibacterial activity against Pseudomonas aeruginosa M5200 clinical isolate expressing blaVIM and blaGES-1 gene by microdilution test; how it was run: as §2
Staphylococcus cohnii = assay: Antibacterial activity against Staphylococcus cohnii M6767 clinical isolate expressing mecA gene by microdilution test; how it was run: as §2
Staphylococcus hominis [9] = assay: Antibacterial activity against Staphylococcus hominis M2967 clinical isolate expressing mecA gene by microdilution test; how it was run: as §2
Pseudomonas aeruginosa [10] = assay: Antibacterial activity against Pseudomonas aeruginosa M11005 clinical isolate expressing blaKPC-2 gene by microdilution test; how it was run: as §1
Acinetobacter sp. [11] = assay: Antibacterial activity against Acinetobacter sp. M5282 clinical isolate expressing blaOXA-51 gene by microdilution test; how it was run: as §1
Klebsiella pneumoniae [12] = assay: Antibacterial activity against Klebsiella pneumoniae M9140 clinical isolate expressing blaCIT gene by microdilution test; how it was run: as §1
Enterococcus faecalis [13] = assay: Antibacterial activity against Enterococcus faecalis ATCC 29212 by microdilution test; how it was run: as §1
Staphylococcus aureus [14] = assay: Antibacterial activity against Staphylococcus aureus M2832 clinical isolate expressing mecA gene by microdilution test; how it was run: as §2
[15] = tested on: Staphylococcus epidermidis; assay: Antibacterial activity against Staphylococcus epidermidis M2921 clinical isolate expressing mecA gene by microdilution test; how it was run: as §2
Staphylococcus aureus [16] = assay: Antibacterial activity against Staphylococcus aureus M4046 clinical isolate expressing mecA gene by microdilution test; how it was run: as §2
Staphylococcus aureus [17] = assay: Antibacterial activity against Staphylococcus aureus P28 clinical isolate expressing ermA gene by microdilution test; how it was run: as §2
Pseudomonas aeruginosa [18] = assay: Antibacterial activity against Pseudomonas aeruginosa ATCC 27853 by microdilution test; how it was run: as §1
Escherichia coli [19] = assay: Antibacterial activity against Escherichia coli PNEU23 clinical isolate expressing blaOXA-GIII and blaTEM-1 gene by microdilution test; how it was run: as §1
[20] = tested on: Staphylococcus epidermidis; assay: Antibacterial activity against Staphylococcus epidermidis M2919 clinical isolate expressing mecA gene by microdilution test; how it was run: as §2
Klebsiella pneumoniae [21] = assay: Antibacterial activity against Klebsiella pneumoniae M9491 clinical isolate expressing blaMOX gene by microdilution test; how it was run: as §1
Staphylococcus hominis [22] = assay: Antibacterial activity against Staphylococcus hominis M2973 clinical isolate expressing mecA gene by microdilution test; how it was run: as §2
[23] = tested on: Staphylococcus epidermidis; assay: Antibacterial activity against Staphylococcus epidermidis M2923 by microdilution test; how it was run: as §2
Acinetobacter sp. [24] = assay: Antibacterial activity against Acinetobacter sp. PFAV1 clinical isolate expressing blaOXA-51, blaOXA-58 and blaPER gene by microdilution test; how it was run: as §1
Enterococcus faecalis [25] = assay: Antibacterial activity against Enterococcus faecalis M4899 clinical isolate expressing vanB gene by microdilution test; how it was run: as §1
Staphylococcus aureus [26] = assay: Antibacterial activity against Staphylococcus aureus M6794 clinical isolate expressing mecA gene by microdilution test; how it was run: as §2
Escherichia coli [27] = assay: Antibacterial activity against Escherichia coli PCOS15 clinical isolate expressing blaPER-2 and blaTEM-1 gene by microdilution test; how it was run: as §1
Staphylococcus aureus [28] = assay: Antibacterial activity against Staphylococcus aureus P204 clinical isolate expressing ermA gene by microdilution test; how it was run: as §2
Klebsiella pneumoniae [29] = assay: Antibacterial activity against Klebsiella pneumoniae M5825 clinical isolate expressing blaGES-3 and blaCTX-M-2 gene by microdilution test; how it was run: as §1
Acinetobacter sp. [30] = assay: Antibacterial activity against Acinetobacter sp. M5179 clinical isolate expressing blaOXA-51 gene by microdilution test; how it was run: as §1
Klebsiella pneumoniae [31] = assay: Antibacterial activity against Klebsiella pneumoniae M7647 clinical isolate expressing blaVIM, blaCTX-M-2, blaTEM-1 and blaSHV-1 gene by microdilution test; how it was run: as §1
Enterococcus faecium [32] = assay: Antibacterial activity against Enterococcus faecium M2481 clinical isolate expressing vanB gene by microdilution test; how it was run: as §1
Staphylococcus aureus [33] = assay: Antibacterial activity against Staphylococcus aureus P33 clinical isolate expressing msrA gene by microdilution test; how it was run: as §2
[34] = tested on: Staphylococcus saprophyticus; assay: Antibacterial activity against Staphylococcus saprophyticus M2981 clinical isolate expressing mecA gene by microdilution test; how it was run: as §2
Pseudomonas aeruginosa [35] = assay: Antibacterial activity against Pseudomonas aeruginosa M7723 clinical isolate expressing blaKPC-2 gene by microdilution test; how it was run: as §2
Enterococcus faecium [36] = assay: Antibacterial activity against Enterococcus faecium M6261 by microdilution test; how it was run: as §1
Enterococcus faecalis [37] = assay: Antibacterial activity against Enterococcus faecalis ATCC 51299 clinical isolate expressing vanB gene by microdilution test; how it was run: as §1
Acinetobacter sp. [38] = assay: Antibacterial activity against Acinetobacter sp. M7489 clinical isolate expressing blaOXA-51 and blaTEM gene by microdilution test; how it was run: as §1
Acinetobacter sp. [39] = assay: Antibacterial activity against Acinetobacter sp. M5949 clinical isolate expressing blaOXA-23 and blaOXA-GVI gene by microdilution test; how it was run: as §1
Enterococcus faecalis [40] = assay: Antibacterial activity against Enterococcus faecalis M6383 clinical isolate expressing vanA gene by microdilution test; how it was run: as §1
Pseudomonas aeruginosa [41] = assay: Antibacterial activity against Pseudomonas aeruginosa M5470 by microdilution test; how it was run: as §2
Escherichia coli [42] = assay: Antibacterial activity against Escherichia coli PLCA1 clinical isolate expressing blaCTX-M-2 and blaTEM-1 gene by microdilution test; how it was run: as §1
[43] = tested on: Staphylococcus saprophyticus; assay: Antibacterial activity against Staphylococcus saprophyticus M4070 clinical isolate expressing mecA gene by microdilution test; how it was run: as §2
Pseudomonas aeruginosa [44] = assay: Antibacterial activity against Pseudomonas aeruginosa M5109 clinical isolate expressing blaVIM and blaGES-1 gene by microdilution test; how it was run: as §2
Enterococcus gallinarum = assay: Antibacterial activity against Enterococcus gallinarum M2723 clinical isolate expressing vanC1 and vanA gene by microdilution test; how it was run: as §1
Escherichia coli [45] = assay: Antibacterial activity against Escherichia coli ATCC 25922 by microdilution test; how it was run: as §1
Acinetobacter sp. [46] = assay: Antibacterial activity against Acinetobacter sp. M5277 clinical isolate expressing blaPER gene by microdilution test; how it was run: as §1
Enterococcus faecium [47] = assay: Antibacterial activity against Enterococcus faecium M2304 clinical isolate expressing vanA gene by microdilution test; how it was run: as §1
Escherichia coli [48] = assay: Antibacterial activity against Escherichia coli M9884 by microdilution test; how it was run: as §1
Acinetobacter sp. [49] = assay: Antibacterial activity against Acinetobacter sp. M7978 clinical isolate expressing blaIMP-1 gene by microdilution test; how it was run: as §1
[50] = tested on: Staphylococcus haemolyticus; assay: Antibacterial activity against Staphylococcus haemolyticus M2976 clinical isolate expressing mecA gene by microdilution test; how it was run: as §2
Enterococcus faecium [51] = assay: Antibacterial activity against Enterococcus faecium PZAP95 by microdilution test; how it was run: as §1

Measured: MIC90

CC[C@H](C)[C@H](N)C(=O)N[C@@H](CC(C)C)C(=O)N[C@@H](CCCNC(=N)N)C(=O)N[C@@H](Cc1c[nH]c2ccccc12)C(=O)N1CCC[C@H]1C(=O)N[C@@H](Cc1c[nH]c2ccccc12)C(=O)N[C@@H](Cc1c[nH]c2ccccc12)C(=O)N1CCC[C@H]1C(=O)N[C@@H](Cc1c[nH]c2ccccc12)C(=O)N[C@@H](CCCNC(=N)N)C(=O)N[C@@H](CCCNC(=N)N)C(=O)N[C@@H](CCCCN)C(N)=O.Cl.Cl.Cl.Cl.Cl [OMIGANAN PENTAHYDROCHLORIDE] (H-ILRWPWWPWRRK-NH2)
512 µg/mL: Pseudomonas aeruginosa [3] | Pseudomonas aeruginosa [7] | Pseudomonas aeruginosa [8] | Pseudomonas aeruginosa [10] | Pseudomonas aeruginosa [41]
4 µg/mL: Acinetobacter sp. [4] | Staphylococcus cohnii | Staphylococcus hominis [9] | Staphylococcus hominis [22] | Enterococcus faecium [47] | [50]
16 µg/mL: Acinetobacter sp. [24] | Enterococcus faecium [32] | Enterococcus faecium [36] | Enterococcus gallinarum | Acinetobacter sp. [49] | Enterococcus faecium [51]
8 µg/mL: Acinetobacter sp. [11] | [15] | [20] | [23] | [34] | Acinetobacter sp. [38] | [43]
32 µg/mL: Staphylococcus aureus [5] | Staphylococcus aureus [16] | Staphylococcus aureus [17] | Escherichia coli [19] | Acinetobacter sp. [30] | Staphylococcus aureus [33] | Acinetobacter sp. [39] | Acinetobacter sp. [46]
1020 µg/mL: Klebsiella pneumoniae [31]
256 µg/mL: Enterococcus faecalis [1] | Pseudomonas aeruginosa [18] | Enterococcus faecalis [25] | Pseudomonas aeruginosa [35] | Enterococcus faecalis [37] | Pseudomonas aeruginosa [44]
128 µg/mL: Klebsiella pneumoniae [6] | Enterococcus faecalis [13] | Klebsiella pneumoniae [21] | Enterococcus faecalis [40]
64 µg/mL: all other assays above
